Data as given in ChEMBL document CHEMBL1132221, “Isoxazolo-[3,4-d]-pyridazin-7-(6H)-one as a potential substrate for new aldose reductase inhibitors” (J Med Chem, 1999).

Experiments:
[1] = target: T1, Aldo-keto reductase family 1 member B1 (Bos taurus, UniProt P16116); assay: In vitro inhibitory activity against aldose reductase (ALR2) obtained from calf lenses
Outline: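 ALR2 purified from calf lens: homogenate in pH 7 phosphate buffer with 5 mM DTT, then DE52 ion exchange, Orange Matrex affinity and Sephadex G75. Assay at 37 °C, 4.7 mM D,L-glyceraldehyde, 0.11 mM NADPH, 0.25 M sodium phosphate pH 6.8 with 0.38 M ammonium sulfate, 1% DMSO. NADPH oxidation read at 340 nm against a substrate-free blank.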

[2] = target: T1, Aldo-keto reductase family 1 member B1; assay: In vitro inhibitory activity against Aldose reductase 2 obtained from calf lenses
[3] = target: Aldo-keto reductase family 1 member B1 (Bos taurus) (UniProt P16116); assay: In vitro inhibitory activity against Aldose reductase 2 obtained from calf lenses at a concentration of 142 uM
Outline: (§1)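 Calf lens ALR2 purified by DE52, Orange Matrex affinity and Sephadex G75 chromatography. Inhibitor in DMSO (1% final) added to a 37 °C reaction with 4.7 mM D,L-glyceraldehyde and 0.11 mM NADPH in 0.25 M sodium phosphate pH 6.8 containing 0.38 M ammonium sulfate. Activity followed as absorbance change at 340 nm, corrected with a blank lacking substrate.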

[4] = target: Aldo-keto reductase family 1 member B1 (Bos taurus) (UniProt P16116); assay: In vitro inhibitory activity against Aldose reductase 2 obtained from calf lenses at a concentration of 82 uM; outline: as §1
[5] = target: Aldo-keto reductase family 1 member B1 (Bos taurus) (UniProt P16116); assay: In vitro inhibitory activity against Aldose reductase 2 obtained from calf lenses at a concentration of 94 uM; outline: as §1
[6] = target: Aldo-keto reductase family 1 member B1 (Bos taurus) (UniProt P16116); assay: In vitro inhibitory activity against Aldose reductase 2 obtained from calf lenses at a concentration of 16 uM; outline: as §1
[7] = target: Aldo-keto reductase family 1 member B1 (Bos taurus) (UniProt P16116); assay: In vitro inhibitory activity against Aldose reductase 2 obtained from calf lenses at a concentration of 190 uM; outline: as §1

| IC50 [2] | SMILES | also measured |
| --- | --- | --- |
|  | CC(=O)c1c(C)nn(CC(=O)O)c(=O)c1N | IC50 [1]: 210 µM |
| 37 µM | CC(=O)c1c(-c2ccccc2)nn(CCCC(=O)O)c(=O)c1N |  |
|  | CC(=O)c1c(-c2ccccc2)nn(CCC(=O)O)c(=O)c1N | inhibition [3]: 27% |
| 65.2 µM | Cc1onc2c(=O)n(CCC(=O)O)nc(-c3ccccc3)c12 |  |
| 68.5 µM | O=C(O)Cn1nc(-c2ccccc2)cc(NCCc2ccccc2)c1=O |  |
| 3.72 µM | Cc1onc2c(=O)n(CC(=O)O)nc(-c3ccc(Cl)cc3)c12 |  |
| 20.2 µM | Cc1onc2c(=O)n(CCCC(=O)O)nc(-c3ccccc3)c12 |  |
| 4.76 µM | Cc1onc2c(=O)n(CC(=O)O)nc(-c3ccc([N+](=O)[O-])cc3)c12 |  |
|  | CC(=O)c1c(-c2ccccc2)nn(CC(=O)O)c(=O)c1N | IC50 [1]: 154 µM |
| 6.06 µM | Cc1onc2c(=O)n(CC(=O)O)nc(-c3ccccc3[N+](=O)[O-])c12 |  |
| 4.46 µM | C[c-]1[o+]nc2c(=O)n(CC(=O)O)nc(-c3cccc([N+](=O)[O-])c3)c21 |  |
| 133 µM | CC(=O)c1c(-c2ccccc2)nn(CC(=O)O)c(=O)c1Nc1ccc(Br)cc1 |  |
| 65.1 µM | Cc1nn(CCCC(=O)O)c(=O)c2noc(C)c12 |  |
| 34.8 µM | Cc1onc2c(=O)n(CCC(=O)O)nc(-c3ccc(Cl)cc3)c12 |  |
| 42 µM | Cc1nn(CC(=O)O)c(=O)c2noc(C)c12 |  |
| 10.4 µM | Cc1onc2c(=O)n(CCCC(=O)O)nc(-c3ccc(Cl)cc3)c12 |  |

| IC50 [2] | SMILES | also measured |
| --- | --- | --- |
| 75 µM | CCC(C(=O)O)n1nc(-c2ccccc2)c2c(C)onc2c1=O (configuration not stated) |  |
| 76.8 µM | Cc1onc2c(=O)n(C(C)C(=O)O)nc(-c3ccccc3)c12 (configuration not stated) |  |
|  | Cc1onc2c(=O)n(C/C=C/C(=O)O)nc(-c3ccccc3)c12 | IC50 [1]: 107 µM |
| 28.4 µM | Cc1onc2c(=O)n(CCCCC(=O)O)nc(-c3ccccc3)c12 |  |
| 157 µM | O=C(O)Cn1nc(-c2ccccc2)cc(NCCc2ccccn2)c1=O |  |
| 97.9 µM | Cc1c(-c2nc3cc(C(F)(F)F)ccc3s2)nc2c(O)n(CC(=O)O)nc(-c3ccccc3)c1-2 |  |
| 12.7 µM | Cc1onc2c(=O)n(CC(=O)O)nc(-c3ccccc3)c12 |  |
| 36.5 µM | CC(=O)c1c(-c2ccccc2)nn(CC(=O)O)c(=O)c1NCc1ccc(Cl)cc1 |  |
| 27.6 µM | CC(=O)c1c(-c2ccccc2)nn(CC(=O)O)c(=O)c1NCc1ccccc1 |  |
|  | Nc1cc(-c2ccccc2)nn(CC(=O)O)c1=O | inhibition [4]: 36% |
|  | CC(=O)c1c(-c2ccccc2)nn(CC(=O)O)c(=O)c1Nc1ccc(Cl)cc1 | inhibition [5]: 27% |
|  | CC(=O)c1c(-c2ccccc2)nn(CC(=O)O)c(=O)c1Nc1ccccc1 | inhibition [6]: 12% |
|  | Cc1nn(CCC(=O)O)c(=O)c2noc(C)c12 | inhibition [7]: 28% |
| 48.8 µM | O=C(O)Cn1nc(-c2ccccc2)cc(NCc2ccccc2)c1=O |  |
| 114 µM | CCCC(C(=O)O)n1nc(-c2ccccc2)c2c(C)onc2c1=O (configuration not stated) |  |
| 93.9 µM | CC(=O)c1c(-c2ccccc2)nn(CC(=O)O)c(=O)c1NCCc1ccccc1 |  |
